From PubChem
CSC inhib: cancer stem cell viability inhibitors, primary screen, luminescence; cancer stem cell-like cells viability; inhibition, % at 7.5 µM; 300,000 compounds, 1.1% hits; AID 2717, 2010; in the data active means inhibition above about 75%; inconclusive means no clear call, values can overlap the other calls; tested in HMLE shEcad cells
T cruzi repl: inhibitors of intracellular T. cruzi growth, primary screen, luminescence, NIH3T3 host cells. T. cruzi beta-gal in NIH3T3, 90 h. inhibition, % (concentration not given with the values). 300,000 compounds, 1.4% hits. AID 1885, 2009;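 active means mean inhibition across valid replicates above about 55%, limit read from the data; inconclusive means mean below that limit but half or more replicates reach it; inactive means mean below it, under half of replicates reach it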;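 further: signal also drops with host cell toxicity which is not excluded here; 0% = plate median of DMSO wells and 100% = zero luminescence signal; higher percent means less beta-gal luminescence so fewer parasites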
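Incubation – ≥90 h infection period, 3 h prior cell attachment · System – NIH/3T3 fibroblasts plus reporter T. cruzi · Doses – compound pinned at 50 nL/well, DMSO · Read-out basis – percent inhibition of parasite-derived β-gal signal · Signal – luminescent β-galactosidase signal after 60 min lysis · Also added – 5000 T. cruzi trypomastigotes/well · Medium – Low-serum DMEM with 2% FBS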
Beta cell apopt: inhibitors of cytokine-induced beta cell apoptosis, primary screen, luminescence; INS-1E cytokine-induced death, ATP luminescence, 48 h; percent of positive-control rescue, neutral wells zero; AID 435005, 2010; 300,000 compounds, 0.8% hits; protection from apoptosis, % (test concentration not listed);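 active means Every replicate reaches about 75%, or at least half do and their mean reaches it too, limit read from the data; inconclusive means At least half of replicates reach the limit but their mean does not; inactive means Under half of replicates reach the limit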;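 further: 0% = cytokine-treated negative control wells and 100% = positive control rescue; higher means more ATP so stronger rescue from cytokine killing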
Bfl-1 A1 inh: caspase 3/7 activation in MEF A1-2A-BIM cells, primary screen, A1 inhibitor project, cell-based, luminescence, HTS; AID 2462, 2010; Caspase-Glo 3/7 luminescence, 3 h; percent of clofoctol response, vehicle zero; 330,000 compounds, 0.066% hits; caspase activation, % (test concentration not listed);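 active means over half of replicate activation scores above 10%, or exactly half above 10 with the replicate mean above 10; inconclusive means replicate mean below 10 yet half the replicates above 10; inactive means over half of replicates below 10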
Calb FLC: C. albicans growth inhibition with fluconazole, primary screen, CaCi-2 strain, Alamar Blue fluorescence; C. albicans CaCi-2 (fluconazole-resistant clinical isolate) + fluconazole, 48 h; 300,000 compounds, 0.57% hits; growth inhibition, % (no concentration beside the values);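 active means growth inhibition above about 58% in most replicates, limit read from the data, passing the limit was not always enough; inconclusive means exactly half the replicates above a set limit; inactive means most replicates below a set limit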;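 further: all wells also contain fluconazole at 8 µg/ml as a sub-toxic cotreatment; 0% = median of DMSO wells and 100% = median of geldanamycin control wells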
TAG inh: inhibitors of triacylglycerol accumulation, primary screen, cell-based, uHTS, fluorescence, H9c2 | inhibition, % at 12.5 µM | 230,000 compounds, 0.66% hits | H9c2 cells, Nile Red lipid (TAG) fluorescence; cells loaded with 200 µM oleic acid | AID 651582, 2012;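 active means pattern-corrected inhibition of lipid staining of at least 50% with the nuclear-stain viability signal not falling by more than 50%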;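 further: 0% = DMSO wells and 100% = triacsin C control wells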
Numbers without * were called inactive; ? = inconclusive; . = no result given. Most compounds without a hit are left out; they make up all but 3.1% or so of the library.

SMILES | CSC inhib | T cruzi repl | Beta cell apopt | Bfl-1 A1 inh | Calb FLC | TAG inh
CC1CCC(C(=O)c2c(O)c3ccccc3oc2=O)CC1 (stereo unspecified) | 50.1 | -0.7 | 16.2 | -0.1 | 108.4* | .
Cc1ccc(NC2=NCC(Cc3ccc(Br)cc3)S2)cc1 (stereo unspecified) | 88.9* | 47.4 | 34.1 | -0.1 | -46.2 | .
COc1ccc(CC(=O)NCC2CCCN(Cc3ccc(SC)cc3)C2)cc1 (stereo unspecified) | -3.6 | 67.8* | -2.9 | -1.0 | -0.1 | -6.4
CC1CC(C)CN(C(=O)c2cc3cc(Br)cc(Br)c3o2)C1 (stereo unspecified) | 88.7* | 27.9 | 8.7 | 0.4 | 6.0 | -6.9
CCOC(=O)c1c(NC(=O)CSc2nccn2C)sc(C(=O)NC)c1C | -6.6 | 25.7 | -1.5 | -0.2 | 0.0 | -1.4
O=C(Nc1cc(S(=O)(=O)N2CCOCC2)ccc1Cl)c1cc([N+](=O)[O-])ccc1Cl | 51.0 | . | 5.1 | 1.6 | . | 9.7
CC(C)(C)c1cc(NCCCn2ccnc2)n2ncc(-c3ccc(Cl)cc3)c2n1 | 112.2* | 57.6* | 8.6 | ? | 10.1 | .
CCCCn1c(N)c(N(CC(C)C)C(=O)COC(=O)Cc2cccc(OC)c2)c(=O)[nH]c1=O | -0.5 | -8.1 | -2.3 | 1.1 | -6.9 | 2.1
CCN1CCN(c2nc(-c3ccncc3)nc3ccccc23)CC1 | -12.0 | 69.0* | 16.8 | 0.0 | -7.8 | .
CCCCCCSc1cccc(-c2nc3ccc(C)cn3c2NCc2ccccc2)c1 | 80.2* | 14.4 | 2.5 | -0.6 | -9.5 | -23.6
CCN(CC)S(=O)(=O)c1cc(C)ccc1NC(=S)Nc1cccnc1 | 23.4 | 2.1 | 81.8* | 0.3 | -25.0 | -14.9
CCOc1ccccc1NC(=O)C(CC)Sc1nc2ccncc2[nH]1 (stereo unspecified) | -1.2 | 11.7 | 0.0 | 0.3 | -19.8 | .
CC(Sc1nnc2c(n1)[nH]c1ccccc12)C(=O)NC1CCCCC1 (stereo unspecified) | . | 20.4 | 18.3 | -0.4 | -5.6 | .
CCN(c1ccccc1)S(=O)(=O)c1ccc(C(=O)N(CCCN(C)C)c2nc3cc4c(cc3s2)OCO4)cc1 | 5.2 | 23.9 | -12.7 | 0.0 | -2.4 | 2.9
N#Cc1ccc(OCC(=O)OCC(=O)N2CCc3ccccc32)cc1 | . | . | . | . | . | -8.1
CC(=O)NC(c1ccc(C)cc1)c1cc([N+](=O)[O-])c2cccnc2c1O (stereo unspecified) | 103.7* | 55.0* | 70.9 | 0.2 | 108.5* | .
COc1ccc(OC2C(=O)N(Cc3ccc4c(c3)OCO4)C2c2sccc2C)cc1 (stereo unspecified) | 117.0* | 39.8 | 10.3 | -0.3 | 93.3* | .
COc1ccc(C)cc1N=Nc1ccc(O)c2ncccc12 | . | ? | . | . | 108.8* | .
CC(O)CNc1nc2sc3c(c2c(=O)n1Cc1ccco1)CCCCC3 (stereo unspecified) | 57.3 | 3.3 | 90.5* | -0.4 | -18.9 | 0.6
C=CCn1nc([N+](=O)[O-])nc1Sc1cccc2cccnc12 | -18.3 | 49.7 | 95.2* | 1.1 | -27.7 | .
O=C(O)c1ccccc1C(=O)NNc1ccc(F)cc1 | 41.7 | -4.8 | -0.4 | 0.5 | 101.9* | 3.4
CCCn1c(N2CCN(Cc3ccc(Cl)cc3)CC2)nc2ccccc21 | -11.7 | 41.8 | 10.2 | 1.7 | 52.0 | -31.8
Nc1ccccc1C#CC(=O)c1ccccc1 | 30.2 | ? | 90.8* | 1.2 | ? | .
Cc1ccc(NC(=O)CCCc2nc3ccccc3c(=O)[nH]2)c(Cl)c1 | . | . | -5.6 | 0.3 | . | 18.9
NC(=O)c1c(NC(=O)c2ccco2)sc2c1CCC2 | -3.5 | -11.6 | -7.8 | -2.6 | 92.0* | .
SMILES | CSC inhib | T cruzi repl | Beta cell apopt | Bfl-1 A1 inh | Calb FLC | TAG inh
O=C(c1cc(-c2ccco2)on1)N1CCN(c2ccccc2)CC1 | 84.4* | -11.5 | -4.8 | 0.6 | -0.2 | -2.5
CCc1ccccc1N1C(=O)C2C3C=CC(CC3)C2C1=O (stereo unspecified) | 4.6 | -0.9 | . | -0.3 | 3.8 | .
Oc1c(N=NC(=S)Nc2ccccc2F)c2ccccc2n1Cc1ccccc1Cl | 1.8 | 68.0* | 37.5 | 1.8 | 12.6 | 19.7
Cc1cc(N/N=C/c2ccc(O)cc2O)nc(-n2nc(C)cc2C)n1 | 29.0 | 59.6* | 98.9* | -1.5 | 12.2 | .
COc1cnc(-c2ccccn2)nc1Sc1ccccc1 | 16.8 | 65.2* | 49.8 | -0.7 | 18.1 | -9.8
COc1ccc(/C=C/C(=O)NC(=S)NCc2ccccc2)cc1OC | -4.7 | 3.7 | -1.7 | 0.6 | -0.2 | 12.5
CC(C)C(=O)NC(=S)Nc1ccc(S(=O)(=O)N(C)Cc2ccccc2)cc1 | 42.2 | . | 4.0 | 0.6 | -7.5 | .
N#Cc1c(N)n(CCCN2CCOCC2)c2nc3ccccc3nc12 | -9.6 | . | 1.1 | -1.0 | . | 11.7
CCCCCCCC[n+]1cccc(C(=O)N(CC)CC)c1 | 8.6 | -4.5 | -8.5 | 1.2 | -9.8 | .
Cc1ccccc1N=Nc1ccc(O)c2ncccc12 | 99.3* | 42.3 | 98.7* | -3.5 | -9.1 | 85.9*
O=C1c2ccc3c4c(ccc(c24)C(=O)N1NC(=O)C(F)(F)F)CC3 | -3.1 | -21.1 | -3.1 | 0.5 | -3.1 | .
COc1ccc(CC2(CO)CCN(Cc3nc(C(C)C)cs3)CC2)cc1 | -4.8 | 67.9* | 3.7 | -0.5 | -2.9 | -7.5
Cc1cc(/C=N/N2CCN(C)CC2)c(C)n1-c1ccccc1F | -0.9 | 67.1* | -3.3 | 0.8 | -0.8 | .
CC(C)n1cc(/C=N/Nc2ccc(C(=O)O)cc2)c2ccccc21 | -16.5 | 4.1 | -6.9 | -8.2 | -2.1 | .
CCOC(=O)c1[nH]cnc1C(=O)N1CCN(C(=O)OC(C)(C)C)CC1 | -30.0 | . | 2.3 | -0.6 | . | 22.5
O=C(Nc1ccc(Nc2ccccc2)cc1)c1ccccc1F | 45.9 | -2.7 | 13.2 | -1.1 | -4.3 | -13.6
Cc1ccc(SCCOCCN2CCc3ccccc3C2)cc1 | 48.8 | 60.5* | -9.6 | -0.2 | -27.3 | .
NNC(=O)c1c(O)c2cccc3c2n(c1=O)CCC3 | 4.8 | -1.6 | -0.9 | 0.1 | 0.4 | .
O=C(c1cc2c(s1)CCCCC2)N1CCN(c2ncccn2)CC1 | -0.6 | -9.1 | -0.5 | 0.8 | 76.1* | .
C=CCn1c(N)c(C(=O)Nc2ccc(C)c(C)c2)c2nc3ccccc3nc21 | 18.6 | 17.4 | . | -0.4 | -22.0 | 53.6*
CC(C)(C)NC(=S)N/N=C/c1cc(Br)c(O)c(Br)c1 | 7.2 | 27.1 | 5.0 | -0.2 | 76.5* | 7.0
Cc1cc(-n2c(SCC(=O)Nc3ccc(F)c(F)c3)nc3n[nH]c(C)c3c2=N)ccc1Cl | 68.4 | 15.8 | 76.2* | 0.3 | 36.6 | .
CCCc1nc2oc3c(Cl)ncnc3c2c2c1CCCC2 | 1.9 | 2.9 | -7.6 | 0.6 | 3.2 | 2.0
CC1(C)C2CCC1(CS(=O)(=O)N1CCN(c3ccc(F)cc3)CC1)C(=O)C2 (stereo unspecified) | -21.8 | 4.3 | -0.2 | 1.2 | 12.6 | -0.1
Cc1c(-c2cccc(NC(=O)c3ccco3)c2)nc2ncccn12 | -0.7 | 65.1* | 3.2 | -1.9 | 8.4 | 10.5
O=C(NN=Cc1c(O)ccc2ccccc12)c1ccncc1 | . | . | . | . | . | 32.3
Cc1cc(C)nc(Oc2ccc(Br)cc2)n1 | -7.1 | -7.7 | -7.2 | 0.0 | -7.4 | 2.9
